Consider 18 molecules from ChEMBL document CHEMBL4680235, “Structure-based discovery of novel 4-(2-fluorophenoxy)quinoline derivatives as c-Met inhibitors using isocyanide-involved multicomponent reactions” (Eur J Med Chem, 2020).

The test system of assay [1] is MKN-45. In words: Antiproliferative activity against human MKN-45 cells assessed as reduction in cell viability measured after 72 hrs by MTT assay. Particulars: MKN-45, 72 h. A general note: Formazan colour is commonly taken as a measure of viable cells.
Assay [2] relates to NCI-H460. In words: Antiproliferative activity against human NCI-H460 cells assessed as reduction in cell viability measured after 72 hrs by MTT assay. Particulars: NCI-H460, 72 h.
In assay [3] the test system is HT-29. In words: Antiproliferative activity against human HT-29 cells assessed as reduction in cell viability measured after 72 hrs by MTT assay. The following applies: HT-29, 72 h.
The test system of assay [4] is MDA-MB-231. In words: Antiproliferative activity against human MDA-MB-231 cells assessed as reduction in cell viability measured after 72 hrs by MTT assay. The following applies: MDA-MB-231, 72 h.
The target of assay [5] is Hepatocyte growth factor receptor (Homo sapiens, UniProt P08581). In words: Inhibition of c-MET (unknown origin) using poly (Glu, Tyr) 4:1 as substrate measured after 30 mins by HTRF assay.
Assay [6] concerns the target Vascular endothelial growth factor receptor 3 (Homo sapiens, UniProt P35916). In words: Inhibition of Flt4 (unknown origin). An outline of the steps: (§1)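 HTRF kinase assay with purified kinase protein on preloaded poly(Glu,Tyr) 4:1 substrate, 20 mg/mL. ATP at 10 mM (solution added) in buffer of 50 mM HEPES pH 7.0 with DTT, MgCl₂, MnCl₂ and 0.1% NaN₃. Compounds diluted in 1% DMSO. Reaction ran 30 min at 25 °C. Percent inhibition computed against no-enzyme (min) and full-activity (max) wells. IC50 taken from the inhibition curves.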

The target of assay [7] is Epidermal growth factor receptor (Homo sapiens, UniProt P00533). As to the kind of experiment: Inhibition of EGFR (unknown origin). The method, boiled down: as §1
For assay [8], the target named is Macrophage-stimulating protein receptor (Homo sapiens, UniProt Q04912). As to the kind of experiment: Inhibition of Ron (unknown origin). The method, boiled down: as §1
Assay [9] relates to NCI-H460. As to the kind of experiment: Antiproliferative activity against human NCI-H460 cells assessed as reduction in cell viability hrs by MTT assay. The following applies: TDE = time-dependent effect. It is filed as functional, cell-based.
The subject of assay [10] is NCI-H460. In words: Potency index, ratio of foretinib IC50 to test compound IC50 for antiproliferative activity against human NCI-H460 cells. It is filed as functional.
Assay [11] concerns HT-29. In words: Potency index, ratio of foretinib IC50 to test compound IC50 for antiproliferative activity against human HT-29 cells. It is filed as functional.
Assay [12] deals with Vascular endothelial growth factor receptor 2 (Homo sapiens, UniProt P35968). In words: Inhibition of VEGFR2 (unknown origin).
Assay [13] deals with T1, Receptor-type tyrosine-protein kinase FLT3 (Homo sapiens, UniProt P36888).
T1 sequence (P36888 whole entry): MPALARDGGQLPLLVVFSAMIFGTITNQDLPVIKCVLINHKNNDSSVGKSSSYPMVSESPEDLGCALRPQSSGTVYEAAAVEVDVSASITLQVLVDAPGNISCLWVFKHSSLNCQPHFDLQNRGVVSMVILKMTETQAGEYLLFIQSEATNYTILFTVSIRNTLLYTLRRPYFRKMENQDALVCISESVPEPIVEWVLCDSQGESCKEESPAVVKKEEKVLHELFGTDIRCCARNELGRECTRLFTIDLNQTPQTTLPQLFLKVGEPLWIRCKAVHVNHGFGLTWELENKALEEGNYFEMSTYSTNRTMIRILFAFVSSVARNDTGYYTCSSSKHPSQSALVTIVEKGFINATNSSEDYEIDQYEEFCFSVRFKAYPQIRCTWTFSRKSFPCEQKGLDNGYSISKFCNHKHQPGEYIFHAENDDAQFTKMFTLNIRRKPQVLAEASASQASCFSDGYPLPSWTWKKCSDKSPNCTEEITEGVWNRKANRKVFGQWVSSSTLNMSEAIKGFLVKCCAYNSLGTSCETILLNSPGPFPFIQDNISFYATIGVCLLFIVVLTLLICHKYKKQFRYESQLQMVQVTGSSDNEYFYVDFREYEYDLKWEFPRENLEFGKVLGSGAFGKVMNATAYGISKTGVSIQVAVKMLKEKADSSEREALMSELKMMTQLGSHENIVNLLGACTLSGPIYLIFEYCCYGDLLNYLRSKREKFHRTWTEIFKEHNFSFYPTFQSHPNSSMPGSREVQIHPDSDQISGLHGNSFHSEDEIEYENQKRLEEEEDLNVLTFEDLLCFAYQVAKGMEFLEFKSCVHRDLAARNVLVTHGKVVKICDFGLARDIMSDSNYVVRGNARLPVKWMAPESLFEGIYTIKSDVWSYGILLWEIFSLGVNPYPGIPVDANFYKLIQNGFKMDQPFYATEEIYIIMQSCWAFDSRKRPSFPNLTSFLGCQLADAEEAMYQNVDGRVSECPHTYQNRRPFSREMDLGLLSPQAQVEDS
As to the kind of experiment: Inhibition of FLT3 (unknown origin).

Assay [14] deals with Mast/stem cell growth factor receptor Kit (Homo sapiens, UniProt P10721). As to the kind of experiment: Inhibition of c-Kit (unknown origin). An outline of the steps:
as §1

Assay [15] has as its system MDA-MB-231. In words: Potency index, ratio of foretinib IC50 to test compound IC50 for antiproliferative activity against human MDA-MB-231 cells. It is filed as functional.

A word on the IC50: it is the concentration that gives 50% inhibition.

Chain of Hepatocyte growth factor receptor (P08581 whole entry): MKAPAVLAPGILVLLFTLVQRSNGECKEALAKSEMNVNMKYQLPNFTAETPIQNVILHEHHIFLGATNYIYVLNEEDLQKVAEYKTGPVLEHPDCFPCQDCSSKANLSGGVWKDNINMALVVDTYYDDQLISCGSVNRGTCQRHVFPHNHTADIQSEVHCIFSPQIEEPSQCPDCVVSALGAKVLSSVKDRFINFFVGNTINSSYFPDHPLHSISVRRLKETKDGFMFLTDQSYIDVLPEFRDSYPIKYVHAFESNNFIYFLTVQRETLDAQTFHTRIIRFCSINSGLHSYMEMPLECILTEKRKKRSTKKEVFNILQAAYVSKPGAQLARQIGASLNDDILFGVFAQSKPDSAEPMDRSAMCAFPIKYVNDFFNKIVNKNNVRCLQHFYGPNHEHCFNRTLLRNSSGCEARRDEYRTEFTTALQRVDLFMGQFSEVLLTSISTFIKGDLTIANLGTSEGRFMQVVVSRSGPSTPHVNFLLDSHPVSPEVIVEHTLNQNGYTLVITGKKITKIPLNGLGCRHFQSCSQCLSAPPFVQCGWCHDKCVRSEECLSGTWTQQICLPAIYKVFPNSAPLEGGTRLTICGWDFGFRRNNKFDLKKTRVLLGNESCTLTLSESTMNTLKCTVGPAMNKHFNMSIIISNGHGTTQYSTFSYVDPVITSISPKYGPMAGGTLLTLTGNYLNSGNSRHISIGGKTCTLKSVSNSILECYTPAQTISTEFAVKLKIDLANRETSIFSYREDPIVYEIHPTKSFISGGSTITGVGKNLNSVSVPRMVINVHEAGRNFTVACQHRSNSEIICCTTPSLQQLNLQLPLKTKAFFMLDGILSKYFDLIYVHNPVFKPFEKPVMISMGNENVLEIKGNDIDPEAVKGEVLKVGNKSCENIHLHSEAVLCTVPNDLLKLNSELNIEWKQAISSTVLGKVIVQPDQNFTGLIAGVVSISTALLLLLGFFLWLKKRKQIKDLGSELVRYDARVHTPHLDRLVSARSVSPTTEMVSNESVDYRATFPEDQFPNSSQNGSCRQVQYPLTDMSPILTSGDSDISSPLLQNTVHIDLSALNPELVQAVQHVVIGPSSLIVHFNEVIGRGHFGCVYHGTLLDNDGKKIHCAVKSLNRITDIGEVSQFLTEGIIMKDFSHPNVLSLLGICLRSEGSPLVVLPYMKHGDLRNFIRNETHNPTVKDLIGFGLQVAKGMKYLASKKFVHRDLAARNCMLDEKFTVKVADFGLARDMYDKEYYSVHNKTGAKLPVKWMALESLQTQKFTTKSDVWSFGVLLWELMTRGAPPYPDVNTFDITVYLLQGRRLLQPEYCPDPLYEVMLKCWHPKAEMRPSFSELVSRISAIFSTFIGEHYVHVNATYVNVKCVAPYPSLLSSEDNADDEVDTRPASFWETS
Chain of Vascular endothelial growth factor receptor 2 (P35968 whole entry): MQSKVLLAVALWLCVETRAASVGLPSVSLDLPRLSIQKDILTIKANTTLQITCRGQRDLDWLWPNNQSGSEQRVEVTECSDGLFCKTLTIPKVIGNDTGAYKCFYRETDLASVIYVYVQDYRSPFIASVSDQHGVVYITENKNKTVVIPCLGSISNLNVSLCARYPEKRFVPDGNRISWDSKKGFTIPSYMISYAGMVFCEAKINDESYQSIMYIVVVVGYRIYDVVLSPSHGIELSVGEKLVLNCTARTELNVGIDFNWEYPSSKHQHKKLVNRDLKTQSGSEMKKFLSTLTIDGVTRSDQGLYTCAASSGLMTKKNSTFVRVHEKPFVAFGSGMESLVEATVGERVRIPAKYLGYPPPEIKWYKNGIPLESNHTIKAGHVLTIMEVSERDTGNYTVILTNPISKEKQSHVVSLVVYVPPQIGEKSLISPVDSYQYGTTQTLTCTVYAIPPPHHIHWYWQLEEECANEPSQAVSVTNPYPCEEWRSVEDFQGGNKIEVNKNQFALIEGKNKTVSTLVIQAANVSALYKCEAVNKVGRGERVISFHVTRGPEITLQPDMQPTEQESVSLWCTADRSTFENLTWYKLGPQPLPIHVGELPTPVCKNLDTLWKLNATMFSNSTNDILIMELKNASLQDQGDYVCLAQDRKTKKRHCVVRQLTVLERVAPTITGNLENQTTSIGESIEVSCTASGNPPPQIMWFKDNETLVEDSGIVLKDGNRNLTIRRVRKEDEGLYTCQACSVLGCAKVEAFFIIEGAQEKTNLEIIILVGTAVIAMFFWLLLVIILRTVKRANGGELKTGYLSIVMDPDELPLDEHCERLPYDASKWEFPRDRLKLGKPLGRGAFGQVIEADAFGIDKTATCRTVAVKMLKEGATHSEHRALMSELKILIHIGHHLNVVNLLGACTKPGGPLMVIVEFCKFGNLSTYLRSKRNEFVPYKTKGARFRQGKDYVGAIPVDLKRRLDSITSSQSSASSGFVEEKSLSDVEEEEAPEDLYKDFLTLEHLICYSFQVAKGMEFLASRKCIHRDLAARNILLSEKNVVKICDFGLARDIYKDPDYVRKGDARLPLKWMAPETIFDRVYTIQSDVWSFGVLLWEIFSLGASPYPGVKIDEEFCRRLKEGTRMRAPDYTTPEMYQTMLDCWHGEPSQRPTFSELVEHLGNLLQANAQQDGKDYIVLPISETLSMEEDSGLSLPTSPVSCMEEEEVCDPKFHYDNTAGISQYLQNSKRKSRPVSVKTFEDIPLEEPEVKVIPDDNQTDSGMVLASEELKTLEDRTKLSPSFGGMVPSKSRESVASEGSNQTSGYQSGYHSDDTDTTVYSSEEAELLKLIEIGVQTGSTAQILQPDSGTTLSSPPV
Chain of Mast/stem cell growth factor receptor Kit (P10721 whole entry): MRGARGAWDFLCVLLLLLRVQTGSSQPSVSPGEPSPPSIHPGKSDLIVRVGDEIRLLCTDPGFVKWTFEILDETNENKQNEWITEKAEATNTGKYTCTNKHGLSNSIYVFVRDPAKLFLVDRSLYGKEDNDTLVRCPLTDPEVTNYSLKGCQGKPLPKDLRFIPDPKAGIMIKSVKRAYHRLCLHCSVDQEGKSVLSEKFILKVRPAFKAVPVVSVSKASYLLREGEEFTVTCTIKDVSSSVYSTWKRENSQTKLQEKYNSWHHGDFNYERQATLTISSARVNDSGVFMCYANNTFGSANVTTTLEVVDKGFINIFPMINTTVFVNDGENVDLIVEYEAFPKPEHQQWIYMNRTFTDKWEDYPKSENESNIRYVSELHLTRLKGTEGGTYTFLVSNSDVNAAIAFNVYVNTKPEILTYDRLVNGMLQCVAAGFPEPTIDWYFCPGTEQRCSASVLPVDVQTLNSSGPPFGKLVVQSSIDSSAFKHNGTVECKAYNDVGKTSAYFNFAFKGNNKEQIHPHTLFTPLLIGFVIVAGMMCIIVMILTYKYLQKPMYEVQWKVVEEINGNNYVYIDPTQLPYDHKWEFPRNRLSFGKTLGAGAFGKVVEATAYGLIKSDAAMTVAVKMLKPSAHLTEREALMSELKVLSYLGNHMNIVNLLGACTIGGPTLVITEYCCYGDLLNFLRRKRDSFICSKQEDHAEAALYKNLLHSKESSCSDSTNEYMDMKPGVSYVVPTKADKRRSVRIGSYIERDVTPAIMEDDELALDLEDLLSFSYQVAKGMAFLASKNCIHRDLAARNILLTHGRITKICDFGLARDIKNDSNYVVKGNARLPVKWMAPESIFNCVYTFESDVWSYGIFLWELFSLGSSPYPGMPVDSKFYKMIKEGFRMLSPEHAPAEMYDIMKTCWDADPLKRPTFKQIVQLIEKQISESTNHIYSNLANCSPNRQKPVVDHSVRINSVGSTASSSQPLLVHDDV
Chain of Macrophage-stimulating protein receptor (Q04912 25-304 limits assumed): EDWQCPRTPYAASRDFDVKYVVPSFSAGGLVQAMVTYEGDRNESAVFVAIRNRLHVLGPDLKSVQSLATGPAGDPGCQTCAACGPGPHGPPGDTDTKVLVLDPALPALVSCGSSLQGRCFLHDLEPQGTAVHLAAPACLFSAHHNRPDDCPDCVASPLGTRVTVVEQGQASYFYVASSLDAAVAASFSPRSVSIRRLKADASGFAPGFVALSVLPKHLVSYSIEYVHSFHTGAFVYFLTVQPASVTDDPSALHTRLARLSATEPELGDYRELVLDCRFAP
Chain of Macrophage-stimulating protein receptor (Q04912 310-1400 limits assumed): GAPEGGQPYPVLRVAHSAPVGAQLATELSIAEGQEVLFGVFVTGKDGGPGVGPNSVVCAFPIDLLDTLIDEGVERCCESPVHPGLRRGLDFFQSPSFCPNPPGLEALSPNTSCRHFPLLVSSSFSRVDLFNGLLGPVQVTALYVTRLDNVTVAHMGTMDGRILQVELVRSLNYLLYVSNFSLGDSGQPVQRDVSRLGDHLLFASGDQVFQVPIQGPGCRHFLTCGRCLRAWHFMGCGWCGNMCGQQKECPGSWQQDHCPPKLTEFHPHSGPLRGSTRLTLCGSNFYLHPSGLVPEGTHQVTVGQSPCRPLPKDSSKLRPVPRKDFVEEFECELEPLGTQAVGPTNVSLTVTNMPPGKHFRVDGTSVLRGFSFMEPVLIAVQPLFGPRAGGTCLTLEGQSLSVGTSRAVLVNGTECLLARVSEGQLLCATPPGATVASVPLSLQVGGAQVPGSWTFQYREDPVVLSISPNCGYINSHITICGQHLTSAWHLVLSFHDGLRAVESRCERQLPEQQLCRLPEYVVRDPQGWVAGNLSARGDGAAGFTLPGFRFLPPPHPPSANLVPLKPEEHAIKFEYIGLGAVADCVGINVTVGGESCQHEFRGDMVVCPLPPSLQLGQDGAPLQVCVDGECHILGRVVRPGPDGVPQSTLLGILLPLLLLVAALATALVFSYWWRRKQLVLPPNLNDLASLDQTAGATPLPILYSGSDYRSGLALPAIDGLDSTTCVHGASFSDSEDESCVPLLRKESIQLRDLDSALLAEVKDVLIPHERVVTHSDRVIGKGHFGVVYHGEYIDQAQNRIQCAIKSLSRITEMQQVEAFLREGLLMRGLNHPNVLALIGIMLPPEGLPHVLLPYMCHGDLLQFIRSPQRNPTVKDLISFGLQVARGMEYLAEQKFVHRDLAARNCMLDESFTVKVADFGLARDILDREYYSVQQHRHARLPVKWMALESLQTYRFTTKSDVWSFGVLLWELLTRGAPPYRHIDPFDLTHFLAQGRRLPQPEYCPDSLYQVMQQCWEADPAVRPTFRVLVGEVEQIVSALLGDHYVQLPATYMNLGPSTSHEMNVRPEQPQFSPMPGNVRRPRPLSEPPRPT

Take `COc1cc2nccc(Oc3ccc(NC(=O)C(N(C(=O)c4ccc(F)cc4)C(C)(C)C)C(C)(C)C)cc3F)c2cc1OC` (configuration not stated): the IC50 was 1.58 µM in assay [1], 1.3 µM in [2], 1.45 µM in assay [3] and 1.7 µM in assay [4].
In the case of `COc1cc2nccc(Oc3ccc(NC(=O)C(OC(=O)c4ccccc4)C4CCCCC4)cc3F)c2cc1OC` (configuration not stated), the IC50 in assay [1] worked out at 20.5 µM; in assay [2], 10.3 µM; in assay [3], 15.6 µM; in [4], 17.9 µM.
Taken in the same sequence, the figures for `CCCC(OC(=O)c1ccccc1)C(=O)Nc1ccc(Oc2ccnc3cc(OC)c(OC)cc23)c(F)c1` (configuration not stated) were 1.87 µM, 0.89 µM, 1.24 µM and 2.48 µM.
`COc1cc2nccc(Oc3ccc(NC(=O)C(OC(=O)c4ccc(Cl)cc4)C(C)(C)C)cc3F)c2cc1OC` (configuration not stated): the IC50 was determined as 0.32 µM in [1], 0.2 µM in assay [2], 0.24 µM in [3] and 0.48 µM in [4].
Regarding `COc1cc2nccc(Oc3ccc(NC(=O)C(C)OC(=O)c4ccccc4)cc3F)c2cc1OC` (configuration not stated), the IC50 in assay [1] was determined as 2.39 µM; in [2], 1.29 µM; in assay [3] it was 1.92 µM; in [4], 3.21 µM.
In the same order, the values of `COc1cc2nccc(Oc3ccc(NC(=O)C(OC(=O)c4cccs4)C(C)(C)C)cc3F)c2cc1OC` (configuration not stated) are 1.7 µM, 0.96 µM, 1.26 µM and 1.89 µM.
Regarding `CCCCN(C(=O)c1ccc(F)cc1)C(C(=O)Nc1ccc(Oc2ccnc3cc(OC)c(OC)cc23)c(F)c1)C(C)(C)C` (configuration not stated), the IC50 in [1] was 0.68 µM; in assay [2], 0.47 µM; in assay [3], 0.52 µM; in assay [4], 0.86 µM.
Taken in the same sequence, the figures for `COc1cc2nccc(Oc3ccc(NC(=O)C(OC(=O)c4ccccc4Cl)C(C)(C)C)cc3F)c2cc1OC` (configuration not stated) were 0.46 µM, 0.22 µM, 0.29 µM and 0.76 µM.
Taken in the same sequence, the figures for `COc1cc2nccc(Oc3ccc(NC(=O)C(OC(=O)C4CCCC4)C(C)(C)C)cc3F)c2cc1OC` (configuration not stated) were 11.5 µM, 11.6 µM, 9.27 µM and 14 µM.
Turning to `COc1cc2nccc(Oc3ccc(NC(=O)C(OC(=O)c4ccc(C(C)(C)C)cc4)C(C)(C)C)cc3F)c2cc1OC` (configuration not stated), the half-maximal inhibitory concentration (IC50) in assay [1] was 3.95 µM; in assay [2], 2.06 µM; in assay [3], 2.45 µM; in assay [4], 4.45 µM.
Taken in the same sequence, the figures for `COc1cc2nccc(Oc3ccc(NC(=O)C(N(C(=O)c4ccc(F)cc4)C4CCCCC4)C(C)(C)C)cc3F)c2cc1OC` (configuration not stated) were 6.65 µM, 4.34 µM, 5.35 µM and 8.48 µM.
For `COc1cc2nccc(Oc3ccc(NC(=O)C(OC(=O)c4ccc(C)cc4)C(C)(C)C)cc3F)c2cc1OC` (configuration not stated), the IC50 came out at 1.08 µM in assay [1], 0.78 µM in [2], 0.85 µM in [3] and 1.42 µM in [4].
Consider `COc1cc2nccc(Oc3ccc(NC(=O)C(N(C(=O)c4ccc(F)cc4)c4ccccc4)C(C)(C)C)cc3F)c2cc1OC` (configuration not stated), for which the IC50 was found to be 11.5 µM in [1], 7.56 µM in assay [2], 9.27 µM in assay [3] and 14 µM in assay [4].
`COc1cc2nccc(Oc3ccc(NC(=O)[C@H](OC(=O)c4ccc(F)cc4)C(C)(C)C)cc3F)c2cc1OC`: the IC50 in assay [5] is 0.00256 µM.
Regarding `COc1cc2nccc(Oc3ccc(NC(=O)C(OC(=O)c4ccc(F)cc4)C(C)(C)C)cc3F)c2cc1OC` (racemic), the half-inhibitory concentration (IC50) in assay [6] was 0.54 µM; in assay [7] it was greater than 10 µM; in [8], 0.0186 µM; in assay [12], 0.295 µM; in assay [13], 0.00615 µM; in [5], 0.00243 µM. Besides, the IC50 was 0.26 µM in [1]; 0.14 µM in assay [2]; 0.2 µM in assay [3]; 0.00442 µM in assay [14]; 0.42 µM in assay [4]. For the same molecule, in assay [9], the Activity result was “Tde”. In addition, the “Ratio IC50” value in [10] is given as 1.7; in assay [11] it was 1.3; in assay [15], 1.6.
`COc1cc2nccc(Oc3ccc(NC(=O)C(C)OC(=O)c4cccs4)cc3F)c2cc1OC` (configuration not stated): the IC50 in assay [1] amounted to 6.39 µM; in assay [2], 2.46 µM; in [3] it was 4.02 µM; in [4], 8.24 µM.
`COc1cc2nccc(Oc3ccc(NC(=O)[C@@H](OC(=O)c4ccc(F)cc4)C(C)(C)C)cc3F)c2cc1OC` returned an IC50 in assay [5] of 0.00249 µM.
With `COc1cc2nccc(Oc3ccc(NC(=O)C(OC(=O)c4ccccc4F)C(C)(C)C)cc3F)c2cc1OC` (configuration not stated), the IC50 is 0.38 µM in assay [1], 0.21 µM in assay [2], 0.24 µM in assay [3] and 0.44 µM in assay [4].
